PubChem BioAssay AID2152 (The Scripps Research Institute Molecular Screening Center, 2009)
The campaign covered roughly 2,300 compounds. About 25 (1%) were called active. The sample holds actives, similar compounds and a random draw of the others, so the mix is not that of the screen.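 The calls were made as follows: active = mean inhibition over three replicate wells above the hit threshold derived in the earlier primary screen (cut at about 45% in these data); inactive = the rest.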

These molecules were tested on Hepatitis C virus core protein (core106 dimerization) (assay: blockers of core106 self-association – biochemical, TR-FRET, triplicate, confirmation (AID 2152;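 also: 0% = DMSO wells and 100% = unlabelled core106 competitor control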)). Settings: TR-FRET GST-/Flag-core106 dimerization, HTRF; at 5 µM; hits give high values.
In short: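 Test system: GST- and Flag-tagged HCV core106 peptides, dimerization via antibody TR-FRET | Medium: HEPES/KF buffer, pH 7.45 | Also added: Eu(K)-anti-GST plus XL665-anti-FLAG antibodies | Times: 4 h incubation, 22.5 °C | Signal: TR-FRET, excitation 340 nm, emission 671 and 617 nm | Evaluation: Percent inhibition from emission ratio | Replication: Triplicate wells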

inhibition, active:
Cc1cc(Br)c2nc3c(c(C(=O)O)c2c1)CCCCC3 46.4%
O=C1c2c(O)cccc2Cc2cccc(O)c21 53.6%
O=C(/C=C/c1ccc(Br)o1)OCc1nc2ccsc2c(=O)[nH]1 46%
CC1(O)C(=O)C=C2C=C(c3ccc(C#N)cc3)OC=C2C1=O (centres undefined) 55%
CCCCc1nc2sc3c(SCC(=O)NCc4ccco4)ncnc3c2c2c1CCC2 52.8%
Cc1cccc(N2CSC3=C(C#N)C(c4ccc(C)o4)CC(=O)N3C2)c1 (centres undefined) 50.5%
COc1cccc(NC(=S)Nc2cc(C)cc(C)n2)c1 72.9%
C=C(NC(=O)C(=C)NC(=O)c1csc(C2=NC3c4csc(n4)C4NC(=O)c5csc(n5)C([C@@](C)(O)C(C)O)NC(=O)C5CSC(=N5)/C(=C\C)NC(=O)C(C(C)O)NC(=O)c5csc(n5)[C@]3(CC2)NC(=O)C(C)NC(=O)C(=C)NC(=O)C(C)NC(=O)C(C(C)CC)NC2C=Cc3c(C(C)O)cc(nc3C2O)C(=O)OC4C)n1)C(N)=O (some centres undefined) 47.5%

inhibition, inactive:
CC1CCc2sc(C(=O)N/N=C/c3ccc([N+](=O)[O-])cc3)cc2C1 (centres undefined) -11.5%
CN(CC(=O)Nc1sccc1C#N)C1CCCCC1 6.43%
O=Cc1cn(-c2ccccc2)nc1-c1cc2c(ccc3ccccc32)oc1=O -0.21%
CCCN(CCC)C(=O)CC(c1ccc(F)cc1)c1ccco1 (centres undefined) -2.6%
O=C(CN1CCN(c2ccc(F)cc2)CC1)NC(=O)NCc1ccco1 -6.85%
CC(C)(C)C(=O)COC(=O)c1c2c(nc3ccccc13)CCC2 -3.89%
O=C(NCCN1C(=O)S/C(=C\c2ccc(Cl)c(Cl)c2)C1=O)c1ccc2c(c1)C(=O)N(Cc1ccncc1)C2=O 6.43%
CC(=O)c1ccc(NC(=O)/C(=C\c2ccccc2)NC(=O)/C=C/c2ccccc2)cc1 -3.84%
COc1ccc(C2C(C#N)=C(N)SC(N)=C2C#N)cc1OC 2.28%
CNC(=O)COC(=O)c1cc(-c2ccco2)nc2ccccc12 12.2%
Cn1c(SCC(=O)Nc2sccc2C#N)nnc1-c1ccccc1 -0.16%
Cc1nc2nc(SCC(=O)NCCCN3CCCCCC3)nn2c(C)c1Cc1ccccc1 13.3%
O=C1C(Cc2ccccc2)S/C(=N/N=C/c2ccco2)N1c1ccccc1 (centres undefined) -8.03%
Cc1ccc(N2C(=O)N3[C@H](c4ccc(F)cc4)[C@@H]4C(=O)N(C5CCCCC5)C(=O)[C@@H]4[C@]3(Cc3ccccc3)C2=O)cc1 -1.83%
Cc1ccc(C)c(N2CCN(C(=O)CSc3ccsc3[N+](=O)[O-])CC2)c1 12.5%
C/C=C\C=C/C(=O)Nc1cccc(C2=NOC3(C2)C[C@@H](C(N)=O)N(C(=O)/C=C/CC)C3)c1 (some centres undefined) 5.44%
CC1(OC(=O)CCc2ccccc2)C(=O)C=C2C=C(c3ccc(C#N)cc3)N(c3ccccc3)C=C2C1=O (centres undefined) 1.14%
Cc1cc(C#N)c(C)n1-c1cc(S(=O)(=O)N2CCOCC2)ccc1N1CCCC1 2.12%
CCN(CC(=O)Nc1c(F)cccc1F)C(=O)c1cccc(-n2cccc2)c1 3.91%
COc1ccccc1/C=c1\sc2nc(-c3ccco3)nn2c1=O 8.15%
COc1ccc(C=O)cc1COc1ccc(F)cc1F -6.06%
CCc1ccc(-c2csc(NC(=O)C3=NN(c4ccccc4)C(=O)CC3)n2)cc1 -3.1%
COc1ccc2c(c1)[nH]c(=O)c1sc3ccccc3c12 -0.73%
O=c1[nH]c(C(Cl)Cl)nc2sc3c(c12)CCN(Cc1ccccc1)C3 14.3%
CCOc1cc(/C=N\NC(=O)c2ccc(NC(=O)C(C)(C)C)cc2)ccc1OC(=O)c1cccc(C)c1 -6.21%
O=C(COC(=O)c1cccc(S(=O)(=O)N2CCc3ccccc3C2)c1)NCc1ccco1 2.63%
COC/C=C/C1=CC2=CC(=O)C(C)(OC(=O)c3cnc4ccccc4n3)C(=O)C2=CN1Cc1ccc(OC)cc1 (centres undefined) 2.72%
O=C(NCc1cccnc1)c1ccc(COc2cccc3ccccc23)o1 4.61%
Cc1ccc2[nH]c(=O)c(CN(Cc3ccc4c(c3)OCO4)Cc3nnnn3Cc3ccco3)cc2c1 -2.73%
CC1Cc2ccccc2N1Cc1cc(=O)n2ccsc2n1 (centres undefined) 3.14%
O=c1cc(-c2ccccc2Cl)c2c([nH]1)CCC2 -2.22%
COc1ccc(N2CCN(C(=O)c3ccc4c(c3)NC(=O)C(CSCc3ccc(C)cc3)N4)CC2)cc1 (centres undefined) 27%
O=C(c1ccco1)N1CCN(c2nc(C3CC3)nc3c2nnn3Cc2ccccc2Cl)CC1 -2.25%
O=C(OCC(=O)c1ccc(Cl)s1)c1cnccn1 1.14%
O=C(Nc1ccc(N2CCCC2)c(Cl)c1)c1ccc2c(c1)OCCO2 -0.93%
Cc1cc(C)c(S(=O)(=O)N2CCOC2CNC(=O)C(=O)NCCc2ccc(S(N)(=O)=O)cc2)c(C)c1 (centres undefined) -0.31%
O=C(COc1ccccc1)Nc1ccc(-c2nnc(-c3ccco3)o2)cc1 21.3%
N#Cc1ccc(C23CC4(C2)[C@H](CN(P(=O)(c2ccccc2)c2ccccc2)[C@@H]4c2ccccc2)C3c2ccc(Cl)nc2)cc1 (some centres undefined) 8.04%
Cc1cccc(N2CC(C(=O)Nc3nnc(SCC(=O)N4CCOCC4)s3)CC2=O)c1 (centres undefined) 11.4%
Cc1ccc(Cn2c(SCC(=O)Nc3cc(C)on3)nc3ccccc3c2=O)cc1 9.61%
COc1ccc(/C=N\NS(=O)(=O)c2ccc(Cl)cc2)cc1COc1ccccc1[N+](=O)[O-] -7.14%
Cc1ccccc1N1CC(C(=O)Nc2nnc(SCc3ccccn3)s2)CC1=O (centres undefined) 0.24%
COc1cc(C(=O)NCC(=O)OCC(=O)c2cccc3ccccc23)cc(OC)c1OC -3.85%
COc1ccc(C(=O)N/C(=C/c2cccc3ccccc23)C(=O)NCCc2c[nH]c3ccccc23)cc1OC -0.16%
C=CCN1C=C2C(=O)C(C)(OC(=O)CCc3ccccc3)C(=O)C=C2C=C1c1ccc(C#N)cc1 (centres undefined) 0.52%
CC(=O)NS(=O)(=O)c1ccc(NC(=O)c2cc(-c3ccc(C)c(C)c3)nc3ccccc23)cc1 5.8%
COc1ccc(CCNC(=O)c2ccc3c(c2)NC(=O)C(CSCc2cc(C)ccc2C)N3)cc1OC (centres undefined) 2.87%
COc1cccc(NC(=O)c2cc(-c3ccc(C)o3)nc3ccccc23)c1 -3.59%
COc1ccccc1C(CCN(Cc1cccs1)C(C)=O)c1ccco1 (centres undefined) -3.29%
COC(=O)c1ccc(Oc2coc3cc(OCc4cnn(-c5ccccc5)c4)ccc3c2=O)cc1 -4.6%
O=[N+]([O-])c1ccc(Oc2cc(NC3CCCCCCC3)c([N+](=O)[O-])cc2[N+](=O)[O-])cc1 -0.42%
O=C(c1cc(-c2ccccn2)nc2ccc(Br)cc12)N1CCN(S(=O)(=O)c2ccccc2)CC1 17%
Cc1ccc(C)c(NC(=O)CN(C)C(=O)c2cccc(-n3cccc3)c2)c1 4.94%
O=C(NC(=S)Nc1ccc(-c2ccc(CO)o2)cc1)c1cccs1 -8.29%
Cc1ccc(O)c(N=CC2=C(O)c3ccccc3C2=O)c1 7.52%
O=C1CC(c2ccco2)Cc2nc(N3CCc4ccccc4C3)ncc21 (centres undefined) 0.9%
C=CCn1c(C)cc(C2=NNC(=Nc3ccc(C)cc3)SC2)c1C -4.54%
CC(=O)Oc1ccc(C(=O)[C@H]2[C@H]3C(=O)N(c4ccccc4)C(=O)[C@H]3[C@@H]3C=CC=NN32)cc1 -1.31%
Cc1ccc2nc(C)cc(C(=O)OCC(=O)c3ccc(Cl)c([N+](=O)[O-])c3)c2c1 -4.97%
Cc1ccc(-c2csc(N3N=C(c4ccccc4)/C(=C\c4ccc(N(C)C)cc4)C3=O)n2)cc1 1.99%
N=c1c(C(=O)NCc2ccco2)cc2c(=O)n3ccccc3nc2n1Cc1ccc(Cl)cc1 9.28%
CCN1C=C(Cc2cccs2)C2=C(C1)C(c1cccs1)C(C#N)=C(N)O2 (centres undefined) -3.27%
Cc1cc(C)c2nc(-c3ccccn3)cc(C(=O)Nc3ccc(S(=O)(=O)Nc4cc(C)on4)cc3)c2c1 14.4%
Cc1cccc(N2CC(C(=O)Nc3nnc(SCc4ccccn4)s3)CC2=O)c1 (centres undefined) 21.3%
CN(Cc1ccccc1)C(=O)C1CCN(S(=O)(=O)c2ccc3nc4c(c(C(=O)O)c3c2)CCCC4)CC1 3.04%
COc1ccc2c(c1[N+](=O)[O-])CCC/C2=N/OC(=O)c1ccccc1SC -1.21%
Cc1oc(-c2ccc(F)cc2)cc1-c1nn2c(-c3ccoc3C)nnc2s1 20.6%
COc1ccccc1CCNC(=O)c1cc(-c2ccccn2)nc2ccc(Br)cc12 -9.45%
CC(=O)Nc1ccc(NC(=O)c2ccc(COc3ccccc3)cc2)cc1 -12.8%
CC1CC1C(=O)Nc1nc(-c2cccs2)c(-c2cccs2)s1 (centres undefined) 7.18%
O=C1C2C3C=CC(C4CC34)C2C(=O)N1/N=C/c1ccc(-c2ccc(Cl)cc2[N+](=O)[O-])o1 (centres undefined) -5.46%
